Measurements from PubChem BioAssay.
Calls of active or inactive are those of the source.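 How the source made its calls, unless noted: active means inhibition at or above 50% at 10 µM; inactive means inhibition below 50%.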

Tests used:
[1] = inhibitors of TNFa-induced NFkB p65 translocation, primary screen, imaging, HUVEC, MLSMR starter and 10KST1 sets (AID 438;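 active means inhibition above 20% together with a positive visual image hit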;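 further: compound added about 3h40 before a 20 min TNFalpha stimulation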;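 on inhibition: signal is the nuclear over cytoplasmic p65 intensity ratio per well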); settings: HUVEC TNFa-induced p65 nuclear translocation; cell count: measured here: nuclei count (cytotoxicity indicator), at 2.08 µM; inhibition: at 2 µM, stronger effect = higher value, 0% TNFa-plus-vehicle, 100% no-TNFa wells
[2] = inhibitors of mutant huntingtin aggregation, primary screen, imaging, exon1htt(103Q)mCFP cells, high-content imaging (AID 483;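 active means visual image review flags a hit and inhibition of aggregation exceeds 20%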;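 further: compound exposure lasted 3 days before fixation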;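 on nuclei count: percent of the per-plate median nuclei count of sample wells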); settings: exon1htt(103Q)mCFP cell line, aggregate imaging, at 2 µM; inhibition of aggregation: stronger effect = higher value; nuclei count: measured here: cell count, toxicity
[3] = inhibitors of E-selectin induction by TNFa, primary screen, imaging, HUVEC, immunofluorescence, MLSMR starter and 10KST1 sets (AID 487;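 active means visually confirmed hit in the image check and inhibition above 20%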;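 on inhibition: signal is fraction of cell area covered by stained E-selectin grains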;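 on nuclei count: 100% = median nuclei count of all wells on the same plate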); settings: HUVEC TNFalpha-induced E-selectin immunofluorescence imaging, at 2 µM; inhibition: stronger effect = higher value; nuclei count: measured here: cell number, toxicity
[4] = target: Voltage-gated potassium channel subunit beta-2 (Rattus norvegicus) (UniProt P62483); test: KvBeta enzyme negative modulators, primary screen, biochemical, NADPH fluorescence (AID 622;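 active means fluorescence slope higher than the sample average by over 3 SD, cut at about -0.22 in these data, passing the limit was not always enough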;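 further: slope of raw intensity against log time taken from 70 to 1610 s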); settings: recombinant KvBeta, 4-cyanobenzaldehyde reduction, at 10 µM, stronger effect = higher value
Chain of Voltage-gated potassium channel subunit beta-2 (Rattus norvegicus) (P62483 whole entry, looked up): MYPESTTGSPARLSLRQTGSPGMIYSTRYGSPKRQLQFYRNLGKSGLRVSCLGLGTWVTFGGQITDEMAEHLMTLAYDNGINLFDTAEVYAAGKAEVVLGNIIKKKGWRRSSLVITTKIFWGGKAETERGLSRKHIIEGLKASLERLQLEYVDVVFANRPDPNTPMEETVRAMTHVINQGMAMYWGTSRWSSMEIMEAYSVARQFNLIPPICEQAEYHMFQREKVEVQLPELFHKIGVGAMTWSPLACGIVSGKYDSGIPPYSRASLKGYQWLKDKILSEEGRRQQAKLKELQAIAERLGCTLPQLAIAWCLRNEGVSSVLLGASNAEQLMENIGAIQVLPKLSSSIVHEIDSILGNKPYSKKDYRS

[5] = target: Voltage-gated potassium channel subunit beta-2 (Rattus norvegicus) (UniProt P62483); test: KvBeta positive modulators, primary screen, biochemical, NADPH fluorescence (AID 623;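 active means NADPH fluorescence slope more negative than the mean of all samples by about 3 SD, 99.7% confidence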;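 further: fluorescence intensity change per second fitted from 20 to 320 s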); settings: Recombinant KvBeta, NADPH fluorescence decrease slope, 10 min; at 10 µM; stronger effect = lower value
[6] = target: Muscarinic acetylcholine receptor M4 (Homo sapiens) (UniProt P08173); test: compounds altering M4/GIRK thallium flux, either direction, primary screen, M4 allosteric agonist project, cell-based, HEK293 M4/GIRK, BTC-AM (AID 625;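 active means fluorescence slope after compound addition differing from the mean of all tested samples at 99.7% confidence, mostly higher but some lower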;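 further: thallium influx through GIRK channels coupled to M4 in HEK293 cells with BTC-AM dye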); settings: at 10 µM, actives lie on both sides
Chain of Muscarinic acetylcholine receptor M4 (Homo sapiens) (P08173 whole entry, looked up): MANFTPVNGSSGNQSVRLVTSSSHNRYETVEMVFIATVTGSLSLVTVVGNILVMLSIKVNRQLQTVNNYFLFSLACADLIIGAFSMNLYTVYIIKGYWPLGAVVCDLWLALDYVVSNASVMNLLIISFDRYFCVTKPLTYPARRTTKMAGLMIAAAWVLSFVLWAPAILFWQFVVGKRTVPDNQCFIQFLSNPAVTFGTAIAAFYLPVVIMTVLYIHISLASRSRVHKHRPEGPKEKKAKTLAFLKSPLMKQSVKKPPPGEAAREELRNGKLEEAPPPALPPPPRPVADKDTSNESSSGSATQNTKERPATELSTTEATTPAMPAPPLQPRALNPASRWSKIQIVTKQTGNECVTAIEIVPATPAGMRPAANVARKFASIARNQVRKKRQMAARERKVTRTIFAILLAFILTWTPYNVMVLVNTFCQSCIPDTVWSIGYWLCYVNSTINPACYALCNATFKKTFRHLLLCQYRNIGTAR
In short: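 System: HEK293 cells with M4 receptor and GIRK channels | Incubation: Cells overnight at 37 °C, BTC-AM loading 1 h, reads 2 min total | Technique: Kinetic BTC-AM fluorescence sampled at 1 Hz, 10 s pre-addition baseline | Measure: Post-addition slope, 15–24 s, of baseline-normalized fluorescence | Control set: Carbachol positive, DMSO negative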

[7] = inhibitors of Sendai virus-induced IRF3 signaling, primary screen, TLR/RLR signaling modifier project, cell-based, Sendai virus stimulus, luciferase, 10K MLSCN set (AID 602276); settings: HEK293 RL24 IRF3 luciferase reporter, at 10 µM, stronger effect = higher value;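 further: firefly luciferase from ISG56 promoter only with Renilla not read in this screen; 0% = Sendai virus plus DMSO and 100% = medium plus DMSO without virus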
[8] = inhibitors of poly I:C-induced TLR3 signaling, primary screen, cell-based, poly I:C stimulus, luciferase, 10K MLSCN set (AID 602277;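 active means inhibition of the reporter signal at or above 50%; inactive means inhibition below 50%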); settings: HEK293-TLR3 RL24 IRF3 luciferase reporter, at 10 µM, stronger effect = higher value

SMILES | cell count [1] | inhibition [1] | inhibition of aggregation [2] | nuclei count [2] | inhibition [3] | nuclei count [3] | fluorescence slope [4] | NADPH fluorescence slope [5] | fluorescence slope [6] | inhibition [7] | inhibition [8]
Cc1ccc(Nc2nc(CSc3nnnn3C)cs2)cc1 | 549 | -15.4% (inactive) | 3.7% (inactive) | 79.2% | 5.9% (inactive) | 109% | -0.458 (inactive) | -0.000383 (inactive) | 0.00561 (inactive) | -54.9% (inactive) | 98.7% (active)
O=C(NC1CC2CCC1C2)c1ccc(CN2CCOCC2)cc1 (configuration not stated) | 362 | 6.1% (inactive) | 4.3% (inactive) | 91.8% | -7.2% (inactive) | 99.5% | -0.466 (inactive) | -5.1e-05 (inactive) | 0.0046 (inactive) | -25.1% (inactive) | -53.4% (inactive)
COc1ccc(-c2noc(CN3CCC(Cc4ccccc4)CC3)n2)cc1 | 322 | -0.7% (inactive) | -24.1% (inactive) | 104% | -98.5% (inactive) | 123% | -0.553 (inactive) | 6.3e-06 (inactive) | 0.00696 (inactive) | -7.04% (inactive) | -6.07% (inactive)
O=C(CN1CCCN(S(=O)(=O)c2ccc(Br)cc2)CC1)Nc1ccc2cn[nH]c2c1 | 432 | -1.3% (inactive) | 11% (inactive) | 103% | -23.3% (inactive) | 134% | -0.517 (inactive) | -0.000173 (inactive) | 0.00424 (inactive) | -14.5% (inactive) | 2.45% (inactive)
COc1ccccc1C(=O)Nc1ccc(S(=O)(=O)N2CCOCC2)cc1 | 353 | -6% (inactive) | 21.1% (inactive) | 61.9% | -85.7% (inactive) | 105% | -0.571 (inactive) | -5.6e-05 (inactive) | 0.00422 (inactive) | 10.8% (inactive) | 0.189% (inactive)
CN(CC(=O)N1CCN(c2ccc(F)cc2)CC1)S(=O)(=O)c1ccc(F)cc1 | 389 | -5.2% (inactive) | -9.8% (inactive) | 103% | -100% (inactive) | 121% | -0.595 (inactive) | -6.1e-05 (inactive) | 0.00279 (inactive) | 11.3% (inactive) | -4.19% (inactive)
CCN1CCN(c2nc(-c3cccnc3)nc3ccccc23)CC1 | 598 | 11.2% (inactive) | -11.6% (inactive) | 94.7% | -58.2% (inactive) | 103% | -0.468 (inactive) | 2.1e-05 (inactive) | 0.00671 (inactive) | 12.9% (inactive) | 37.7% (inactive)
Cc1ccccc1CS(=O)(=O)Cc1ccc(C(=O)NCCCN2CCOCC2)o1 | 434 | 5% (inactive) | -1.9% (inactive) | 99% | -156% (inactive) | 120% | -0.586 (inactive) | -2.7e-05 (inactive) | 0.00703 (inactive) | -17.1% (inactive) | -16.4% (inactive)
c1ccc2c(-c3nc(C4CCCCC4)no3)cc(-c3ccncc3)nc2c1 | 570 | -12.8% (inactive) | 17.4% (inactive) | 73.3% | 48.8% (inactive) | 58.9% | -0.535 (inactive) | -1.6e-05 (inactive) | 0.00839 (inactive) | 11.5% (inactive) | 1.56% (inactive)
CSc1ccccc1NS(=O)(=O)c1ccccc1 | 558 | -1% (inactive) | -14.6% (inactive) | 96.9% | -8.2% (inactive) | 105% | -0.454 (inactive) | 1.4e-05 (inactive) | 0.00445 (inactive) | 13% (inactive) | 12.9% (inactive)
Cc1occc1C(=O)Nc1cccnc1 | 537 | -21.3% (inactive) | -33.6% (inactive) | 108% | -9.9% (inactive) | 84.1% | -0.538 (inactive) | -4.1e-05 (inactive) | 0.00413 (inactive) | 18.2% (inactive) | 7.63% (inactive)
CCOc1ccc(N(C)S(=O)(=O)c2ccc3[nH]cc(C(=O)NCC4CCCO4)c(=O)c3c2)cc1 (configuration not stated) | 313 | 3.3% (inactive) | -9.8% (inactive) | 67.5% | 4% (inactive) | 96.5% | -0.567 (inactive) | -4.5e-05 (inactive) | 0.00944 (inactive) | 1.36% (inactive) | 23% (inactive)
COc1ccc(OC)c(CNC(=O)CCN2C(=O)COc3ccccc32)c1 | 663 | 14.4% (inactive) | 21.7% (inactive) | 64% | -29.9% (inactive) | 110% | -0.479 (inactive) | -6e-05 (inactive) | 0.00555 (inactive) | -19.9% (inactive) | -11.1% (inactive)
O=C(OCc1cc2ccccc2[nH]c1=O)c1ccncc1 | 826 | -3.9% (inactive) | 25.6% (inactive) | 104% | -66% (inactive) | 115% | -0.536 (inactive) | -4.4e-05 (inactive) | 0.00554 (inactive) | 19.9% (inactive) | 23.1% (inactive)
O=C(CN1C(=O)COc2ccccc21)NCCCN1CCN(Cc2ccccc2)CC1 | 470 | -2.6% (inactive) | 0.5% (inactive) | 91.9% | -131% (inactive) | 232% | -0.581 (inactive) | -8.3e-06 (inactive) | 0.00512 (inactive) | -9.51% (inactive) | -8.02% (inactive)
COc1cccc(C(=O)Nc2ccc(N(C)C)cc2)c1OC | 718 | 0.8% (inactive) | 1.4% (inactive) | 104% | -79.8% (inactive) | 109% | -0.493 (inactive) | 1.7e-05 (inactive) | 0.00556 (inactive) | -4.94% (inactive) | -69.6% (inactive)
O=C(Cn1cnc2c(nnn2-c2ccc(F)cc2)c1=O)NCc1ccco1 | 657 | 9.2% (inactive) | -33.9% (inactive) | 78.6% | -8.8% (inactive) | 122% | -0.596 (inactive) | -4.4e-06 (inactive) | 0.00537 (inactive) | 5.73% (inactive) | 12% (inactive)
NC(=O)c1c(-c2ccccc2)oc2ccc(O)cc12 | 380 | -4.7% (inactive) | 11.1% (inactive) | 103% | -104% (inactive) | 92.8% | -0.532 (inactive) | -1.2e-05 (inactive) | 0.00463 (inactive) | -8.7% (inactive) | -13.7% (inactive)
COc1ccc(-c2cc(C(F)(F)F)nc(SCCC(=O)N3CCOCC3)n2)cc1 | 506 | -6.7% (inactive) | -23.3% (inactive) | 83.6% | -59.7% (inactive) | 133% | -0.596 (inactive) | -1.1e-06 (inactive) | 0.00462 (inactive) | 16.4% (inactive) | -4.79% (inactive)
CN(c1ccccc1)S(=O)(=O)c1cc(C(=O)N2CCN(c3ccccn3)CC2)ccc1Cl | 628 | 2.4% (inactive) | -6.5% (inactive) | 134% | -52.9% (inactive) | 108% | -0.475 (inactive) | -6e-05 (inactive) | 0.00416 (inactive) | 15.7% (inactive) | 13.1% (inactive)
O=C(Cn1nnc(-c2ccncc2)n1)Nc1ccc2c(c1)CCC2 | 674 | -8.6% (inactive) | 5% (inactive) | 89.1% | -115% (inactive) | 140% | -0.465 (inactive) | -6.3e-05 (inactive) | 0.00619 (inactive) | -0.547% (inactive) | -23.3% (inactive)
COC(=O)Nc1ccc(S(=O)(=O)N2CCN(c3ccc(F)cc3)CC2)cc1 | 381 | -3.7% (inactive) | 12.1% (inactive) | 100% | -124% (inactive) | 123% | -0.564 (inactive) | -0.000131 (inactive) | 0.00356 (inactive) | 6.88% (inactive) | 13.6% (inactive)
C=CCOc1ccc(C2C(C(=O)c3ccco3)=C(O)C(=O)N2Cc2cccnc2)cc1 (configuration not stated) | 341 | -7.7% (inactive) | -11.2% (inactive) | 107% | -61.9% (inactive) | 103% | -0.543 (inactive) | -0.000128 (inactive) | 0.00458 (inactive) | 17.4% (inactive) | 14.5% (inactive)
COc1ccc(-c2cc(C(F)F)n3ncc(C(=O)NCC4CCCO4)c3n2)cc1 (configuration not stated) | 244 | 4.7% (inactive) | -15.8% (inactive) | 78.7% | -51% (inactive) | 108% | -0.000811 (active) | -2.9e-05 (inactive) | 0.00542 (inactive) | 20.7% (inactive) | 11.4% (inactive)
CCOC(=O)C1=C(C)Nc2ncnn2C1c1ccccc1F (configuration not stated) | 469 | -5.9% (inactive) | -7.1% (inactive) | 81.7% | -49.3% (inactive) | 102% | -0.559 (inactive) | -1.9e-05 (inactive) | 0.00641 (inactive) | -5.35% (inactive) | -2.56% (inactive)
O=C(OCCCN1C(=O)c2ccccc2C1=O)c1ccco1 | 643 | -2.2% (inactive) | 17.8% (inactive) | 96.8% | 33.4% (inactive) | 98.5% | -0.482 (inactive) | 4.2e-05 (inactive) | 0.00571 (inactive) | -6.62% (inactive) | -11.6% (inactive)
Cc1ccc(-c2nc(-c3cccnc3)no2)c(C)c1 | 357 | 4.2% (inactive) | -8% (inactive) | 107% | -54.5% (inactive) | 105% | -0.571 (inactive) | -3.5e-05 (inactive) | 0.00802 (inactive) | -33.6% (inactive) | -111% (inactive)
